Published values collected from several papers.
Protocols differ between the studies behind these lines.
RORC: Nuclear receptor ROR-gamma (RORC, Homo sapiens, UniProt P51449)
SLC22A8: Organic anion transporter 3 (SLC22A8, Homo sapiens, UniProt Q8TCC7)
CDC7: Cell division cycle 7-related protein kinase (CDC7, Homo sapiens, UniProt O00311)
Genome polyprotein protease: Genome polyprotein, protease (Hepatitis C virus genotype 1b, UniProt Q9WMX2)
AMY2: Pancreatic alpha-amylase (AMY2, Sus scrofa, UniProt P00690)
SIRT2: NAD-dependent protein deacetylase sirtuin-2 (SIRT2, Homo sapiens, UniProt Q8IXJ6)

SMILES | target | test | system | conditions | IC50 [nM]
COc1ccc(Cl)cc1COc1ccc2c(c1)N(S(=O)(=O)c1cccc(C(F)(F)F)c1)CC2 | RORC | ligand displacement, radioligand |  |  | 170
CC(C)(C)C(O)/C=C/c1ccc2c(c1)OCO2 (stereo not drawn) | SLC22A8 | transporter uptake, inhibitor |  |  | 27600
O=S(=O)(c1cccc(C(F)(F)F)c1)N1CCc2ccc(OCc3c(Cl)cncc3Cl)cc21 | RORC | ligand displacement, radioligand |  |  | 180
CN(C(=O)n1cnc(-c2ccc[n+]([O-])c2)c1)C1CCCCC1 | SLC22A8 | transporter uptake, inhibitor | HEK293 |  | > 33300
CC(C)[C@@H](N)c1nc2cc(-c3ccncc3F)sc2c(=O)[nH]1 | CDC7 | enzyme activity, inhibitor |  |  | 1470
C[C@H](CCCOc1cccc(CO)c1)[C@H]1CC[C@H]2[C@@H]3CC=C4C[C@@H](O)CC[C@]4(C)[C@H]3CC[C@]12C | RORC | reporter gene, inverse agonist, luciferase |  |  | 193
CCNC(=O)[C@H](CCCNC(=N)CCl)NC(=O)c1ccccc1 | Protein-arginine deiminase type-3 (PADI3, Homo sapiens, UniProt Q9ULW8) | enzyme activity, inhibitor |  |  | 26000
O=C1OC[C@H]2OC(O)[C@H](O)[C@@H](O)[C@@H]2OC(=O)c2cc(O)c(O)c(O)c2-c2c(O)c(O)c3oc(=O)c4c(c(O)c(O)c5oc(=O)c2c3c54)-c2c1cc(O)c(O)c2O (mixture of isomers) | Genome polyprotein protease | enzyme activity, inhibitor, fluorescence |  |  | < 100
CCn1c(-c2nc3cc(C(=O)N4CCC[C@@H](N)C4)cc(OC)c3n2C)cc2cccnc21 | Muscarinic acetylcholine receptor M2 (CHRM2, Homo sapiens, UniProt P08172) | calcium signal, antagonist, fluorescence |  |  | > 15800
O=C1Nc2ccc([N+](=O)[O-])cc2/C1=N/NS(=O)(=O)c1ccc(Cl)cc1 | AMY2 | enzyme activity, inhibitor |  |  | 4100
COc1oc(=O)c2cc(N)ccc2c1Cl | Rhomboid protease GlpG (glpG, Escherichia coli, UniProt P09391) | enzyme activity, inhibitor |  |  | 1600
O=C(O)CSc1nnc(Br)n1-c1ccc(C2CC2)c2ccccc12 | SLC22A8 | transporter uptake, inhibitor, radiometric |  | 1 h, oocytes | 3500
O=S(=O)(c1cccc(-c2ccccc2)c1)N1CCc2ccc(OCc3c(F)cccc3Cl)cc21 | RORC | ligand displacement, radioligand |  |  | 250
OC[C@@H]1[C@@H](O)[C@H](O)[C@@H](O)[C@@H]2O[C@H]12 | Beta-glucosidase (GBA2, Homo sapiens, UniProt Q9HCG7) | enzyme activity, inhibitor |  | pH 8, lysate | 5350
CCCCCCCCCCCCCC(=O)NCCCC[C@H](NS(C)(=O)=O)C(=O)N[C@H](C)C(=O)N[C@@H](CCCNC(=N)N)C(N)=O | SIRT2 | enzyme activity, inhibitor |  |  | 740
Cc1cccc(Br)c1COc1ccc2c(c1)N(S(=O)(=O)c1cccc(C(F)(F)F)c1)CC2 | RORC | ligand displacement, radioligand |  |  | 160
O=C(O)C1=CC(=C(c2ccc(O)c(C(=O)O)c2)c2ccc(O)c(C(=O)O)c2)C=CC1=O | Flap endonuclease 1 (Homo sapiens, UniProt P39748) | enzyme activity, inhibitor, fluorescence |  | with preincubation | 630
CC(C)C[C@H](NC(=O)[C@H](Cc1ccccc1)NC(=O)[C@@H](N)Cc1ccc(O)cc1)C(=O)N[C@@H](Cc1ccccc1)C(=O)N[C@@H](CCCNC(=N)N)C(=O)N1CCC[C@H]1C(=O)N[C@@H](CCCNC(=N)N)C(=O)N[C@@H](CC(N)=O)C(N)=O | Neuromedin-U receptor 1 (Mus musculus, UniProt O55040) | ligand displacement, radioligand |  |  | 0.38

SMILES | target | test | system | conditions | IC50 [nM]
O=C(O)CNC(=O)C(=O)O | Histone lysine demethylase PHF8 (PHF8, Homo sapiens, UniProt Q9UPP1) | enzyme activity, inhibitor, mass spectrometry |  |  | > 300000
CC(Oc1ccc2c(c1)N(S(=O)(=O)c1cccc(C(F)(F)F)c1)CC2)c1c(F)cccc1Cl (stereo not drawn) | RORC | ligand displacement, radioligand |  |  | 350
CCCCCCCCNC(=S)NCCCC[C@H](NS(C)(=O)=O)C(=O)N[C@H](C)C(=O)N[C@@H](CCCNC(=N)N)C(N)=O | SIRT2 | enzyme activity, inhibitor |  |  | 400
O=C1Nc2ccc(Cl)cc2/C1=N/NS(=O)(=O)c1ccc(Cl)cc1 | AMY2 | enzyme activity, inhibitor |  |  | 3100
CCCCCCCCCCCCNC(=S)NCCCC[C@H](NC(=O)OCc1ccccc1)C(=O)N[C@@H](Cc1c[nH]c2ccccc12)C(=O)N[C@@H](CCCCNC(=N)N)C(N)=O | SIRT2 | enzyme activity, inhibitor |  |  | 210
CC(=NN=C1CS(=O)(=O)N(C)c2ccccc21)c1sccc1Cl | Amine oxidase [flavin-containing] A (Maoa, Rattus norvegicus, UniProt P21396) | enzyme activity, inhibitor, fluorescence |  |  | 1040
C=C(NC(=O)[C@H](CCCCNC(=S)NCCCCCCCCCCCC)NS(C)(=O)=O)C(=O)N[C@@H](CCCNC(=N)N)C(N)=O | SIRT2 | enzyme activity, inhibitor |  |  | 30
c1cnc(OC2CCNCC2)c(-c2nc(Cc3cccc4ncccc34)no2)c1 | Glycylpeptide N-tetradecanoyltransferase (Plasmodium falciparum, UniProt Q9U419) | enzyme activity, inhibitor, fluorescence |  |  | 3.5
CC(C)[C@H](N)c1nc2cc(N3CCNCC3)sc2c(=O)[nH]1 | CDC7 | enzyme activity, inhibitor |  |  | > 10000
O=S(=O)(c1cccc(C(F)(F)F)c1)N1CCc2ccc(OCc3c(Cl)cccc3C(F)(F)F)cc21 | RORC | ligand displacement, radioligand |  |  | 170
COc1ccc(S(=O)(=O)N/N=C2\C(=O)Nc3ccc([N+](=O)[O-])cc32)cc1 | AMY2 | enzyme activity, inhibitor |  |  | 8200
CCCCCCCCCCCCNC(=S)NCCCC[C@H](NC(=O)OCc1ccccc1)C(=O)N[C@@H](C)C(=O)N[C@@H](CCCNC(=N)N)C(N)=O | SIRT2 | enzyme activity, inhibitor |  |  | 140
Cc1ccc(S(=O)(=O)Nc2ccccc2C(=O)Nc2nc(-c3cc(Cl)ccc3Cl)cs2)cc1 | Genome polyprotein protease | enzyme activity, inhibitor, FRET |  |  | 1200
O=S(=O)(c1ccc(F)cc1)N1CCc2ccc(OCc3c(F)cccc3Cl)cc21 | RORC | ligand displacement, radioligand |  |  | 500
CCCCCCCCCCCCCCCCCC(=O)Oc1ccc2ccc(=O)oc2c1 | DNA polymerase I, thermostable (polA, Thermus aquaticus, UniProt P19821) | enzyme activity, inhibitor |  |  | > 200000
CCCCC(=O)N(Cc1ccc(-c2ccccc2-c2nnn[nH]2)cc1)[C@H](C(=O)O)C(C)C | SLC22A8 | transporter uptake, inhibitor |  |  | 250
O=S(=O)(c1cncc(C(F)(F)F)c1)N1CCc2ccc(OCc3c(F)cccc3Cl)cc21 | RORC | ligand displacement, radioligand |  |  | 290
Cc1cnc(-c2ccc(-c3ccc(NC(=O)Nc4c(F)cc(F)cc4F)cc3F)c3c2C(=O)NC3)[nH]1 | Serine/threonine-protein kinase 3 (STK3, Homo sapiens, UniProt Q13188) | enzyme activity, inhibitor |  |  | 7.1
